# Test results published in article PMC12125705 (Journal of medicinal chemistry, 2017).
# pIC50: −log10 of the molar value.
# Columns and labels:
# S. aureus 29213 = conditions: compounds 1–4 reproduced; ref [35]; cited from earlier work
# [1] = molecular target: RNA topoisomerase activity of E. coli topoisomerase I (EcoTop1) (Escherichia coli, UniProt P06612); experiment: RNA topoisomerase inhibition assay; format: biochemical; conditions: 10 nM EcoTop1; for inhibitory effect on the RNA topoisomerase activity of EcoTop1: at concentrations up to 50 μM; for concentration at which RNA topoisomerase activity is inhibited: concentration-dependent, 2.5–40 μM tested; for effect on the RNA topoisomerase activity of EcoTop1: even at 80 μM concentrations
# Sequence of RNA topoisomerase activity of E. coli topoisomerase I (EcoTop1) (P06612 whole entry): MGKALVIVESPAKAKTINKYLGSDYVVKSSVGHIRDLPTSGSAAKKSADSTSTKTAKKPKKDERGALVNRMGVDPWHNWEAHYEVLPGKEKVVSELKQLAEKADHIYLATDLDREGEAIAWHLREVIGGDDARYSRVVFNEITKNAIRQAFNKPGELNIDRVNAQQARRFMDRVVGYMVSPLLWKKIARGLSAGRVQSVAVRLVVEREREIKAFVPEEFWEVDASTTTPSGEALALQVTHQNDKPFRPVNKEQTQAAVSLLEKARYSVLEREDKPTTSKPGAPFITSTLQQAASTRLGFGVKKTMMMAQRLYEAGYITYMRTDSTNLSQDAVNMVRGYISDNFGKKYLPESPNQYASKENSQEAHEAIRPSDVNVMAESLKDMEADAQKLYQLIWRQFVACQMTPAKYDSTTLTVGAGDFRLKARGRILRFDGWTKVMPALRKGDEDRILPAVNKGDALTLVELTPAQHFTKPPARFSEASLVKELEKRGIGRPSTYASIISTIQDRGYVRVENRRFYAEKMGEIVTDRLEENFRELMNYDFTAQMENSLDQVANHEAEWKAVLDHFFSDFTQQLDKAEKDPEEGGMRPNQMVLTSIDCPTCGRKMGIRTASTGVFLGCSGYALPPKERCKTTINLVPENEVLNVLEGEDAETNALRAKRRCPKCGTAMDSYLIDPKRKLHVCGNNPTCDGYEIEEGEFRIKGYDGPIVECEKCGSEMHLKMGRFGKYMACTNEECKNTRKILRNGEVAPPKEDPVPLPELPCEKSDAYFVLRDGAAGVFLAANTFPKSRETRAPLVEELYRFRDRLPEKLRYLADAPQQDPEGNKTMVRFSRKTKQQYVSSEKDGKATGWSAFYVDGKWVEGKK
# [2] = system: Gram-positive bacterial strains; experiment: MIC by microbroth dilution, summary over strains in text; format: cell-based; conditions: Shigella flexneri, read-out: MIC values against most Gram-positive strains
# E. faecalis 29212 = conditions: compounds 1–4 reproduced; ref [35]; cited from earlier work
# [3] = system: human prostate cancer cell line DU-145; experiment: Cytotoxicity; format: cell-based; conditions: 48 h treatment, SRB
# Outline: (§1)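 Cells grown per ATCC protocols, trypsin-EDTA harvested, trypan-blue counted, seeded at […] cells/well, and allowed to recover 24 h (37 °C, 5% CO2). They were then treated in triplicate at final 20, 10, 5, 2.5, 1.25, 0.625 and 0.0625 μM for 48 h. Fixed with cold TCA (16% final, 4 °C, 1 h), stained 15 min with SRB in 1% acetic acid, dye dissolved in 10 mM Tris base, A560 read. IC50 derived from absorbance; study done in duplicate.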
# S. aureus 33591 = conditions: compounds 1–4 reproduced; ref [35]; cited from earlier work
# [4] = molecular target: E. coli DNA topoisomerase I (Escherichia coli, UniProt P06612); format: biochemical; conditions: at 50 μM
# Sequence of E. coli DNA topoisomerase I (P06612 whole entry): as above
# Cytotoxicity [5] = format: cell-based, human; conditions: human, DU-145 prostate cancer cells
# Outline: as §1
# A. baumanni 19606 = experiment: MIC by microbroth dilution; format: cell-based, Acinetobacter baumanni; conditions: Acinetobacter, 19606, 24 h, read-out: MIC A. baumanni 19606
# Outline: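 CLSI microbroth dilution in Mueller-Hinton broth. Strains were grown at 37 °C with shaking to log phase, pelleted, and resuspended in 0.85% saline to OD625 0.1. Final inoculum 5 × 10^5 CFU/mL in 96-well plates, tested in triplicate, incubated 24 h at 37 °C. Growth was read as OD at 625 nm.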
# E. coli K12 = conditions: compounds 1–4 reproduced; ref [35]; cited from earlier work
# [6] = molecular target: T1, human DNA topoisomerase I (Homo sapiens, UniProt P11387); conditions: read-out: IC50 hTopoI, values reproduced, ref [35]; cited from earlier work
# T1 sequence (P11387 1-765): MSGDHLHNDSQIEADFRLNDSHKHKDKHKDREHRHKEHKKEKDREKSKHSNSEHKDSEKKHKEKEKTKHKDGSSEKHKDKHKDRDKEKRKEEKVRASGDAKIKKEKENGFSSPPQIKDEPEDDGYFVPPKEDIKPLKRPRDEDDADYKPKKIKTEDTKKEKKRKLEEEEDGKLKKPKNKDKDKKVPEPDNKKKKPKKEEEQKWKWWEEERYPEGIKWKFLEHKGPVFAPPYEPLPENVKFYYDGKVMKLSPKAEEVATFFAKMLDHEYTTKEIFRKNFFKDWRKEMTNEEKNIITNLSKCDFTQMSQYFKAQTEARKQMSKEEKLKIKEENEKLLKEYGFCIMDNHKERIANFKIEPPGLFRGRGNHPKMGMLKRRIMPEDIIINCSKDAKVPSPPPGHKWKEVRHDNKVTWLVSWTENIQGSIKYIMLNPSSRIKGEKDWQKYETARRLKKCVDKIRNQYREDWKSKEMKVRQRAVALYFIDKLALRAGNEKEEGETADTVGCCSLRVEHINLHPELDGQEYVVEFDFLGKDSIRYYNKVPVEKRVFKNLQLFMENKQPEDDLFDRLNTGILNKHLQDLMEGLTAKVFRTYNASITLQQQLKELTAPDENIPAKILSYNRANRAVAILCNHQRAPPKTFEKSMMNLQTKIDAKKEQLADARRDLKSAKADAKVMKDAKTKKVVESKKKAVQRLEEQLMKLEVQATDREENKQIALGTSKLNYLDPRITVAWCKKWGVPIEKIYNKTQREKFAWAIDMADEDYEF
# E. coli 25922 = conditions: compounds 1–4 reproduced; ref [35]; cited from earlier work
# Cytotoxicity [7] = format: cell-based; conditions: human, PCS 201-010 normal dermal fibroblast cells
# Outline: as §1
smiles,measurement,setting,value
C#CCOc1ccc(-c2nc3ccc(-c4nc5ccc(N6CCN(C)CC6)cc5[nH]4)cc3[nH]2)cc1 [Compound 1],MIC S. aureus 29213,S. aureus 29213,2 to 4 µg/mL
same,inhibitory effect on the RNA topoisomerase activity of EcoTop1,[1],no discernible inhibitory effect
same,MIC,[2],0.3 to 4 µg/mL
same,MIC E. faecalis 29212,E. faecalis 29212,16 to 32 µg/mL
same,cytotoxicity to DU-145 compared with Hoechst 33258,[3],more cytotoxic
same,MIC S. aureus 33591,S. aureus 33591,2 to 4 µg/mL
"C#CCOCCOCCOCCOCCOCCOCCOc1ccc(-c2nc3ccc(-c4nc5ccc(N6CCN(C)CC6)cc5[nH]4)cc3[nH]2)cc1 [Compound 9, 2′-(4-(3,6,9,12,15,18-Hexaoxahenicos-20-ynyloxy)phenyl)-6-(4-methylpiperazin-1-yl)-1H,3′H-2,5′-bibenzo[d]imidazole]",inhibition of the activity of E. coli DNA topoisomerase I,[4],did not significantly inhibit
same,inhibitory effect on the RNA topoisomerase activity of EcoTop1,[1],no discernible inhibitory effect
same,IC50 at 48 h,Cytotoxicity [5],> 10 µM
same,MIC,A. baumanni 19606,> 32 µg/mL
C#CCCCCOc1ccc(-c2nc3ccc(-c4nc5ccc(N6CCN(C)CC6)cc5[nH]4)cc3[nH]2)cc1 [Compound 2],MIC S. aureus 29213,S. aureus 29213,2 to 4 µg/mL
same,MIC E. coli K12,E. coli K12,8 to 16 µg/mL
same,pIC50,[6],< 4.30
same,inhibitory effect on the RNA topoisomerase activity of EcoTop1,[1],no discernible inhibitory effect
same,MIC,[2],0.3 to 4 µg/mL
same,MIC E. coli 25922,E. coli 25922,8 to 16 µg/mL
same,cytotoxicity to DU-145 compared with Hoechst 33258,[3],more cytotoxic
same,MIC S. aureus 33591,S. aureus 33591,2 to 4 µg/mL
"CN1CCN(c2ccc3nc(-c4ccc(OCCCNC(=O)OC(C)(C)C)cc4)[nH]c3c2)CC1 [Compound 15, tert-Butyl 3-(4-(6-(4-Methylpiperazin-1-yl)-1H-benzo[d]imidazol-2-yl)phenoxy)propylcarbamate]",MIC,A. baumanni 19606,> 32 µg/mL
CN1CCN(c2ccc3nc(-c4ccc(OCc5cn(CCCCN=[N+]=[N-])nn5)cc4)[nH]c3c2)CC1 [Compound 20],inhibitory effect on the RNA topoisomerase activity of EcoTop1,[1],no discernible inhibitory effect
"C#CCOCCCCCCCCCCOc1ccc(-c2nc3ccc(-c4nc5ccc(N6CCN(C)CC6)cc5[nH]4)cc3[nH]2)cc1 [Compound 7, 6-(4-Methylpiperazin-1-yl)-2′-(4-(10-(prop-2-ynyloxy)decyloxy)phenyl)-1H,3′H-2,5′-bibenzo[d]imidazole]",concentration at which RNA topoisomerase activity is inhibited,[1],about 10 μM
same,IC50 at 48 h,Cytotoxicity [5],> 10 µM
same,MIC,A. baumanni 19606,> 32 µg/mL
"C#CCOCCCCCCCCCCCCOc1ccc(-c2nc3ccc(-c4nc5ccc(N6CCN(C)CC6)cc5[nH]4)cc3[nH]2)cc1 [Compound 8, 6-(4-Methylpiperazin-1-yl)-2′-(4-(12-(prop-2-ynyloxy)dodecyloxy)phenyl)-1H,3′H-2,5′-bibenzo[d]imidazole]",IC50 at 48 h,Cytotoxicity [7],> 10 µM
same,concentration at which RNA topoisomerase activity is inhibited,[1],about 10 μM
same,IC50 at 48 h,Cytotoxicity [5],> 10 µM
"C#CCOCCCCCCCCOc1ccc(-c2nc3ccc(-c4nc5ccc(N6CCN(C)CC6)cc5[nH]4)cc3[nH]2)cc1 [Compound 6, 6-(4-Methylpiperazin-1-yl)-2′-(4-(8-(prop-2-ynyloxy)octyloxy)phenyl)-1H,3′H-2,5′-bibenzo[d]imidazole]",concentration at which RNA topoisomerase activity is inhibited,[1],about 10 μM
same,cytotoxicity to DU-145 compared with Hoechst 33258,[3],more cytotoxic
C#CCOCCCCOc1ccc(-c2nc3ccc(-c4nc5ccc(N6CCN(C)CC6)cc5[nH]4)cc3[nH]2)cc1 [Compound 4],MIC S. aureus 29213,S. aureus 29213,2 to 4 µg/mL
same,MIC E. coli K12,E. coli K12,8 to 16 µg/mL
same,pIC50,[6],< 4.30
same,inhibitory effect on the RNA topoisomerase activity of EcoTop1,[1],no discernible inhibitory effect
same,MIC,[2],0.3 to 4 µg/mL
same,MIC E. coli 25922,E. coli 25922,8 to 16 µg/mL
same,cytotoxicity to DU-145 compared with Hoechst 33258,[3],more cytotoxic
same,MIC S. aureus 33591,S. aureus 33591,2 to 4 µg/mL
"CN1CCN(c2ccc3nc(-c4ccc(OCc5cn(CCN=[N+]=[N-])nn5)cc4)[nH]c3c2)CC1 [Compound 19, 2-(4-((1-(2-Azidoethyl)-1H-1,2,3-triazol-4-yl)methoxy)-phenyl)-6-(4-methylpiperazin-1-yl)-1H-benzo[d]imidazole]",MIC,A. baumanni 19606,> 32 µg/mL
"Oc1ccc(-c2nc3ccccc3[nH]2)cc1 [Compound 13, 4-(1H-Benzo[d]imidazol-2-yl)phenol]",MIC,A. baumanni 19606,16 to 32 µg/mL
"C#Cc1ccc(-c2cn(CCOc3ccc(-c4nc5ccc(N6CCN(C)CC6)cc5[nH]4)cc3)nn2)cc1 [Compound 21, 2-(4-(2-(4-(4-Ethynylphenyl)-1H-1,2,3-triazol-1-yl)ethoxy)-phenyl)-6-(4-methylpiperazin-1-yl)-1H-benzo[d]imidazole]",MIC,A. baumanni 19606,> 32 µg/mL
"CCOc1ccc2nc3cc(N)ccc3c(N)c2c1 [ethacridine, reference compound]",effect on the RNA topoisomerase activity of EcoTop1,[1],do not have any effect
C#CCCCCCCCCCOc1ccc(-c2nc3ccc(-c4nc5ccc(N6CCN(C)CC6)cc5[nH]4)cc3[nH]2)cc1 [Compound 3],MIC E. coli K12,E. coli K12,8 to 16 µg/mL
same,pIC50,[6],< 4.30
same,concentration at which RNA topoisomerase activity is inhibited,[1],about 10 μM
same,MIC E. faecalis 29212,E. faecalis 29212,16 to 32 µg/mL
same,IC50 at 48 h,Cytotoxicity [5],> 10 µM
"CN1CCN(c2ccc3nc(-c4ccc5nc(-c6ccc(O)cc6)[nH]c5c4)[nH]c3c2)CC1.Cl.Cl.Cl [Hoechst 33258, reference compound]",MIC,[2],0.3 to 4 µg/mL
same,IC50 at 48 h,Cytotoxicity [5],> 10 µM
"CCOc1ccc(-c2nc3cc(-c4nc5cc(N6CCN(C)CC6)ccc5[nH]4)ccc3[nH]2)cc1 [Hoechst 33342, reference compound]",effect on the RNA topoisomerase activity of EcoTop1,[1],do not have any effect
same,MIC,[2],0.3 to 4 µg/mL
"C#CCOCCCCCCOc1ccc(-c2nc3ccc(-c4nc5ccc(N6CCN(C)CC6)cc5[nH]4)cc3[nH]2)cc1 [Compound 5, 6-(4-Methylpiperazin-1-yl)-2′-(4-(6-(prop-2-ynyloxy)-hexyloxy)phenyl)-1H,3′H-2,5′-bibenzo[d]imidazole]",inhibitory effect on the RNA topoisomerase activity of EcoTop1,[1],no discernible inhibitory effect
same,cytotoxicity to DU-145 compared with Hoechst 33258,[3],more cytotoxic
same,MIC,A. baumanni 19606,> 32 µg/mL
